# Source: ChEMBL document CHEMBL1649483, “Molecular analysis of the gyrA and gyrB quinolone resistance-determining regions of fluoroquinolone-resistant Clostridium difficile mutants selected in vitro” (2009)
# Tests used:
# Assay type in all cases: functional
# Clostridioides difficile [1] = experiment: Antimicrobial activity against Clostridium difficile C253b selected after 2 ug/ml of moxifloxacin by Etest method
# Clostridioides difficile [2] = experiment: Antimicrobial activity against Clostridium difficile 630a selected after 2 ug/ml of moxifloxacin by Etest method
# In short: (§1)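 Stable in vitro-selected mutant tested for gatifloxacin susceptibility by Etest, per the manufacturer's instructions, with an 8 μg/ml breakpoint. For selection, the parent was grown in antibiotic-free brain heart infusion (BHI) for 24 h at 35°C under anaerobic conditions. […] Later steps used double the MIC. Stability was confirmed by three subcultures.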
# Clostridioides difficile [3] = experiment: Antimicrobial activity against Clostridium difficile 630 expressing tcdA and tcdB gene by Etest method
# In short: (§2)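 Parent clinical or nontoxigenic isolate tested for gatifloxacin susceptibility by Etest, run per the manufacturer's instructions; a fluoroquinolone breakpoint of 8 μg/ml was applied.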
# Clostridioides difficile [4] = experiment: Antimicrobial activity against Clostridium difficile C253a selected after 2 ug/ml of moxifloxacin by Etest method
# Clostridioides difficile [5] = experiment: Antimicrobial activity against Clostridium difficile BI2C selected after 4 ug/ml of levofloxacin by Etest method; in short: as §1
# Clostridioides difficile [6] = experiment: Antimicrobial activity against Clostridium difficile 630i harboring GyrB […] mutant gene selected after 8 ug/ml of moxifloxacin by Etest method; in short: as §1
# Clostridioides difficile [7] = experiment: Antimicrobial activity against Clostridium difficile C253d selected after 4 ug/ml of moxifloxacin by Etest method
# Clostridioides difficile [8] = experiment: Antimicrobial activity against Clostridium difficile 630h harboring GyrB […] mutant gene selected after 8 ug/ml of moxifloxacin by Etest method; in short: as §1
# Clostridioides difficile [9] = experiment: Antimicrobial activity against Clostridium difficile A422g harboring GyrA Asp81Asn mutant gene selected after 8 ug/ml of moxifloxacin by Etest method; in short: as §1
# Clostridioides difficile [10] = experiment: Antimicrobial activity against Clostridium difficile C253g harboring GyrA Ala118Ser mutant gene selected after 8 ug/ml of moxifloxacin by Etest method
# Clostridioides difficile [11] = experiment: Antimicrobial activity against Clostridium difficile 630B selected after 4 ug/ml of levofloxacin by Etest method; in short: as §1
# Clostridioides difficile [12] = experiment: Antimicrobial activity against Clostridium difficile BI2 by Etest method; in short: as §2
# Clostridioides difficile [13] = experiment: Antimicrobial activity against Clostridium difficile A422c selected after 2 ug/ml of moxifloxacin by Etest method; in short: as §1
# Clostridioides difficile [14] = experiment: Antimicrobial activity against Clostridium difficile A422H harboring GyrA Thr82Ile and GyrB Leu451Phe mutant genes selected after 8 ug/ml of levofloxacin by Etest method; in short: as §1
# Clostridioides difficile [15] = experiment: Antimicrobial activity against Clostridium difficile CD25 expressing tcdA, tcdB gene and GyrB Ser416Ala mutant gene by Etest method
# Clostridioides difficile [16] = experiment: Antimicrobial activity against Clostridium difficile A422I harboring GyrA Thr82Ile and GyrB Leu451Phe mutant genes selected after 8 ug/ml of levofloxacin by Etest method; in short: as §1
# Clostridioides difficile [17] = experiment: Antimicrobial activity against Clostridium difficile CD5e harboring GyrB Ser416Ala mutant gene selected after 4 ug/ml of moxifloxacin by Etest method
# Clostridioides difficile [18] = experiment: Antimicrobial activity against Clostridium difficile 630F harboring GyrA Ala118Val mutant gene selected after 8 ug/ml of levofloxacin by Etest method; in short: as §1
# Clostridioides difficile [19] = experiment: Antimicrobial activity against Clostridium difficile C253f selected after 4 ug/ml of moxifloxacin by Etest method
# Clostridioides difficile [20] = experiment: Antimicrobial activity against Clostridium difficile A422A selected after 4 ug/ml of levofloxacin by Etest method; in short: as §1
# Clostridioides difficile [21] = experiment: Antimicrobial activity against Clostridium difficile A422a selected after 2 ug/ml of moxifloxacin by Etest method; in short: as §1
# Clostridioides difficile [22] = experiment: Antimicrobial activity against Clostridium difficile CD5f harboring GyrB Ser416Ala mutant gene selected after 4 ug/ml of moxifloxacin by agar dilution method
# Clostridioides difficile [23] = experiment: Antimicrobial activity against Clostridium difficile CD25 expressing tcdA, tcdB gene and GyrB Ser416Ala mutant by agar dilution method
# Clostridioides difficile [24] = experiment: Antimicrobial activity against Clostridium difficile CD5 1-g harboring GyrA Ala92Glu and GyrB Ser416Ala mutant genes selected after 8 ug/ml of moxifloxacin by agar dilution method
# Clostridioides difficile [25] = experiment: Antimicrobial activity against Clostridium difficile C253f selected after 4 ug/ml of moxifloxacin by agar dilution method
# Clostridioides difficile [26] = experiment: Antimicrobial activity against Clostridium difficile 630d selected after 4 ug/ml of moxifloxacin by agar dilution method
# Clostridioides difficile [27] = experiment: Antimicrobial activity against Clostridium difficile 630E harboring GyrA Ala118Val mutant gene selected after 8 ug/ml of levofloxacin by agar dilution method
# Clostridioides difficile [28] = experiment: Antimicrobial activity against Clostridium difficile A422I harboring GyrA Thr82Ile and GyrB Leu451Phe mutant genes selected after 8 ug/ml of levofloxacin by agar dilution method
# Clostridioides difficile [29] = experiment: Antimicrobial activity against Clostridium difficile CD5i harboring GyrA Ala92Glu and GyrB Ser416Ala mutant genes selected after 8 ug/ml of moxifloxacin by agar dilution method
# Clostridioides difficile [30] = experiment: Antimicrobial activity against Clostridium difficile A422i harboring GyrA Asp81Asn mutant gene selected after 8 ug/ml of moxifloxacin by agar dilution method
# Clostridioides difficile [31] = experiment: Antimicrobial activity against Clostridium difficile C253E selected after 8 ug/ml of levofloxacin by agar dilution method
# Clostridioides difficile [32] = experiment: Antimicrobial activity against Clostridium difficile 630a selected after 2 ug/ml of moxifloxacin by agar dilution method
# Clostridioides difficile [33] = experiment: Antimicrobial activity against Clostridium difficile CD5F harboring GyrB Ser416Ala mutant gene selected after 8 ug/ml of levofloxacin by agar dilution method
# Clostridioides difficile [34] = experiment: Antimicrobial activity against Clostridium difficile A422B selected after 4 ug/ml of levofloxacin by agar dilution method
# Clostridioides difficile [35] = experiment: Antimicrobial activity against Clostridium difficile A422C selected after 4 ug/ml of levofloxacin by agar dilution method
# Clostridioides difficile [36] = experiment: Antimicrobial activity against Clostridium difficile C253D selected after 8 ug/ml of levofloxacin by agar dilution method
# Clostridioides difficile [37] = experiment: Antimicrobial activity against Clostridium difficile A422g harboring GyrA Asp81Asn mutant gene selected after 8 ug/ml of moxifloxacin by agar dilution method
# Clostridioides difficile [38] = experiment: Antimicrobial activity against Clostridium difficile CD5c harboring GyrB Ser416Ala mutant gene selected after 2 ug/ml of moxifloxacin by agar dilution method
# Clostridioides difficile [39] = experiment: Antimicrobial activity against Clostridium difficile BI2F harboring GyrB Glu466Lys mutant gene selected after 8 ug/ml of levofloxacin by agar dilution method
# Clostridioides difficile [40] = experiment: Antimicrobial activity against Clostridium difficile A422h harboring GyrA Asp81Asn mutant gene selected after 8 ug/ml of moxifloxacin by agar dilution method
# Clostridioides difficile [41] = experiment: Antimicrobial activity against Clostridium difficile CD5h harboring GyrA Ala92Glu and GyrB Ser416Ala mutant genes selected after 8 ug/ml of moxifloxacin by agar dilution method
# Clostridioides difficile [42] = experiment: Antimicrobial activity against Clostridium difficile 630A selected after 4 ug/ml of levofloxacin by agar dilution method
# Clostridioides difficile [43] = experiment: Antimicrobial activity against Clostridium difficile C253b selected after 2 ug/ml of moxifloxacin by agar dilution method
smiles,measurement,setting,value
COc1c(N2CCNC(C)C2)c(F)cc2c(=O)c(C(=O)O)cn(C3CC3)c12 (stereo not drawn) [GATIFLOXACIN],MIC,Clostridioides difficile [1],1 µg/mL
same,MIC,Clostridioides difficile [2],0.75 µg/mL
same,MIC,Clostridioides difficile [3],0.75 µg/mL
same,MIC,Clostridioides difficile [4],1 µg/mL
same,MIC,Clostridioides difficile [5],2 µg/mL
same,MIC,Clostridioides difficile [6],≥ 32 µg/mL
same,MIC,Clostridioides difficile [7],1 µg/mL
same,MIC,Clostridioides difficile [8],≥ 32 µg/mL
same,MIC,Clostridioides difficile [9],≥ 32 µg/mL
same,MIC,Clostridioides difficile [10],8 µg/mL
same,MIC,Clostridioides difficile [11],0.75 µg/mL
same,MIC,Clostridioides difficile [12],0.75 µg/mL
same,MIC,Clostridioides difficile [13],1.5 µg/mL
same,MIC,Clostridioides difficile [14],≥ 32 µg/mL
same,MIC,Clostridioides difficile [15],0.5 µg/mL
same,MIC,Clostridioides difficile [16],≥ 32 µg/mL
same,MIC,Clostridioides difficile [17],0.75 µg/mL
same,MIC,Clostridioides difficile [18],3 µg/mL
same,MIC,Clostridioides difficile [19],1 µg/mL
same,MIC,Clostridioides difficile [20],1 µg/mL
same,MIC,Clostridioides difficile [21],1.5 µg/mL
C[C@H]1COc2c(N3CCN(C)CC3)c(F)cc3c(=O)c(C(=O)O)cn1c23.C[C@H]1COc2c(N3CCN(C)CC3)c(F)cc3c(=O)c(C(=O)O)cn1c23.O [LEVOFLOXACIN],MIC,Clostridioides difficile [22],2 µg/mL
same,MIC,Clostridioides difficile [23],2 µg/mL
same,MIC,Clostridioides difficile [24],16 µg/mL
same,MIC,Clostridioides difficile [25],4 µg/mL
same,MIC,Clostridioides difficile [26],4 µg/mL
same,MIC,Clostridioides difficile [27],8 µg/mL
same,MIC,Clostridioides difficile [28],64 µg/mL
same,MIC,Clostridioides difficile [29],16 µg/mL
same,MIC,Clostridioides difficile [30],64 µg/mL
same,MIC,Clostridioides difficile [31],2 µg/mL
same,MIC,Clostridioides difficile [32],4 µg/mL
same,MIC,Clostridioides difficile [33],2 µg/mL
same,MIC,Clostridioides difficile [34],1 µg/mL
same,MIC,Clostridioides difficile [35],1 µg/mL
same,MIC,Clostridioides difficile [36],2 µg/mL
same,MIC,Clostridioides difficile [37],64 µg/mL
same,MIC,Clostridioides difficile [38],2 µg/mL
same,MIC,Clostridioides difficile [39],16 µg/mL
same,MIC,Clostridioides difficile [40],64 µg/mL
same,MIC,Clostridioides difficile [41],16 µg/mL
same,MIC,Clostridioides difficile [42],1 µg/mL
same,MIC,Clostridioides difficile [43],4 µg/mL
